Values after ≈ are worked out from the molar mass of the structure shown.
Legend:
SK-N-SH = experiment: Growth inhibition against human neuroblastoma cell line (SK-N-SH); assay type: functional
Tubulin beta-1 chain = Tubulin beta-1 chain (Homo sapiens, UniProt Q9H4B7); experiment: Inhibition of tubulin polymerization upon incubation for 20 min at 30 degree C
Procedure, shortened: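 Purified tubulin at 10 µM (1.0 mg/mL) in 0.8 M monosodium glutamate, pH 6.6, with 4% (v/v) DMSO and varying compound concentrations. Preincubated 15 min at 37 °C, chilled on ice, then GTP (0.4 mM) added. Warmed from 0 °C to 30 °C, and assembly followed 20 min by turbidity at 350 nm. IC50 interpolated; at least two determinations; SD reported.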

SW-1736 = experiment: Growth inhibition against human thyroid cell line( SW 1736); assay type: functional
NCI-H460 = experiment: Growth inhibition against human lung-NSC NCI-H460 cell line; assay type: functional
P388 = experiment: Effective dose against murine P388 leukemia cell line; assay type: functional; settings: Mus musculus, read-out: ED50 (the source's name)
FaDu = experiment: Growth inhibition against human pharynx FADU cell line; assay type: functional
DU-145 = experiment: Growth inhibition against human prostate cell line (DU-145); assay type: functional
BXPC-3 = experiment: Growth inhibition against human pancreas carcinoma cell line (BxPC-3); assay type: functional
Streptococcus pneumoniae = experiment: Minimum inhibitory concentration against Streptococcus pneumoniae was determined in the disk diffusion assay; value ranges from 50-100 ug/disk; assay type: functional
Micrococcus luteus = experiment: Minimum inhibitory concentration against Micrococcus luteus was determined in the disk diffusion assay; value ranges from 12.5-25 ug/disk
Candida albicans [1] = experiment: Minimum inhibitory concentration against Candida albicans was determined in the disk diffusion assay; value ranges from 25-50 ug/disk; assay type: functional
Procedure, shortened: (§1)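 Disk diffusion on Sabouraud Dextrose Agar. MIC taken as the lowest drug amount giving a clear zone of growth inhibition.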

Staphylococcus aureus = experiment: Minimum inhibitory concentration against Staphylococcus aureus was determined in the disk diffusion assay; value ranges from 25-50 ug/disk; assay type: functional
Neisseria gonorrhoeae [2] = experiment: Minimum inhibitory concentration against Neisseria gonorrhoeae was determined in the disk diffusion assay; value ranges from 50-100 ug/disk; assay type: functional
Neisseria gonorrhoeae [3] = experiment: Minimum inhibitory concentration against Neisseria gonorrhoeae was determined in the disk diffusion assay; value ranges from 12.5-25 ug/disk; assay type: functional
Cryptococcus neoformans = experiment: Minimum inhibitory concentration against Cryptococcus neoformans was determined in the disk diffusion assay; value ranges from 6.25-12.5 ug/disk; assay type: functional
Candida albicans [4] = experiment: Minimum inhibitory concentration against Candida albicans was determined in the disk diffusion assay; value ranges from 50-100 ug/disk; assay type: functional; procedure, shortened: as §1

Chain of Tubulin beta-1 chain (Q9H4B7 whole entry): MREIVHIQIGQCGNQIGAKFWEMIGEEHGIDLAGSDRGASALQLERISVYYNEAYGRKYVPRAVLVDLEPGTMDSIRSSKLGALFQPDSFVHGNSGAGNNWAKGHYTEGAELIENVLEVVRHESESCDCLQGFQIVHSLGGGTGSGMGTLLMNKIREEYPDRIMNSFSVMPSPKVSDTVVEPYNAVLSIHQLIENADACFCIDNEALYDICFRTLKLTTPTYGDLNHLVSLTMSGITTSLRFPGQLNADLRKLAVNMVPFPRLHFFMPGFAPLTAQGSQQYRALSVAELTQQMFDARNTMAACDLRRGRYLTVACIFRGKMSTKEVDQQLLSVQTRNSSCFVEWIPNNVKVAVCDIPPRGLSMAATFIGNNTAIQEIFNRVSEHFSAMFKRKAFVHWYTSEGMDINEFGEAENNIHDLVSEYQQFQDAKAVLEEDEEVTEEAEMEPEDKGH

COc1ccc(/C=C/c2cc(OC)c(OC)c(OC)c2)cc1Br
GI50 (SK-N-SH): 0.4 µg/mL (≈ 1.05 µM)
IC50 (Tubulin beta-1 chain): 31 µM
GI50 (SW-1736): 10.8 µg/mL (≈ 28.5 µM)
GI50 (NCI-H460): 0.36 µg/mL (≈ 0.949 µM)
EC50 (P388): 3.08 µg/mL (≈ 8.12 µM)
GI50 (FaDu): 11.4 µg/mL (≈ 30.1 µM)
GI50 (DU-145): 0.46 µg/mL (≈ 1.21 µM)
GI50 (BXPC-3): 0.34 µg/mL (≈ 0.897 µM)

COc1ccc(/C=C\c2cc(OC)c(OC)c(OC)c2)cc1OCC[N+](C)(C)C.[I-]
MIC (Streptococcus pneumoniae): 100 ug/disk
MIC (Micrococcus luteus): 25 ug/disk
MIC (Candida albicans [1]): 50 ug/disk
GI50 (SK-N-SH): 0.28 µg/mL
GI50 (SW-1736): 0.1 µg/mL
GI50 (NCI-H460): 0.36 µg/mL
EC50 (P388): 1.94 µg/mL
MIC (Staphylococcus aureus): 50 ug/disk
GI50 (FaDu): 0.24 µg/mL
GI50 (DU-145): 0.33 µg/mL
GI50 (BXPC-3): 37.2 µg/mL

COc1ccc(/C=C\c2cc(OC)c(OC)c(OC)c2)cc1OCCCl
GI50 (SK-N-SH): 2 µg/mL (≈ 5.28 µM)
IC50 (Tubulin beta-1 chain): > 40 µM
GI50 (SW-1736): 4.7 µg/mL (≈ 12.4 µM)
GI50 (NCI-H460): 3.7 µg/mL (≈ 9.77 µM)
EC50 (P388): 2.9 µg/mL (≈ 7.65 µM)
GI50 (FaDu): 4.6 µg/mL (≈ 12.1 µM)
GI50 (DU-145): 3.4 µg/mL (≈ 8.97 µM)
GI50 (BXPC-3): 2.7 µg/mL (≈ 7.13 µM)

COc1ccc(/C=C\c2cc(OC)c(OC)c(OC)c2)cc1[N+](=O)[O-]
GI50 (SK-N-SH): 0.014 µg/mL (≈ 0.0405 µM)
IC50 (Tubulin beta-1 chain): 2.6 µM
GI50 (SW-1736): 0.0067 µg/mL (≈ 0.0194 µM)
GI50 (NCI-H460): 0.0038 µg/mL (≈ 0.011 µM)
EC50 (P388): 2.4 µg/mL (≈ 6.95 µM)
GI50 (FaDu): 0.047 µg/mL (≈ 0.136 µM)
GI50 (DU-145): 0.047 µg/mL (≈ 0.136 µM)
GI50 (BXPC-3): 0.029 µg/mL (≈ 0.084 µM)

COc1ccc(/C=C\c2cc(OC)c(OC)c(OC)c2)cc1N(C)C
GI50 (SK-N-SH): 0.01 µg/mL (≈ 0.0291 µM)
GI50 (SW-1736): 0.8 µg/mL (≈ 2.33 µM)
GI50 (NCI-H460): 0.4 µg/mL (≈ 1.16 µM)
EC50 (P388): 0.9 µg/mL (≈ 2.62 µM)
GI50 (FaDu): 0.09 µg/mL (≈ 0.262 µM)
GI50 (DU-145): 0.11 µg/mL (≈ 0.32 µM)
GI50 (BXPC-3): 0.015 µg/mL (≈ 0.0437 µM)

COc1ccc(/C=C\c2cc(OC)c(OC)c(OC)c2)cc1OCCCO
GI50 (SK-N-SH): 0.18 µg/mL (≈ 0.481 µM)
IC50 (Tubulin beta-1 chain): 6.5 µM
GI50 (SW-1736): 0.38 µg/mL (≈ 1.01 µM)
GI50 (NCI-H460): 0.37 µg/mL (≈ 0.988 µM)
EC50 (P388): 0.63 µg/mL (≈ 1.68 µM)
GI50 (FaDu): 0.63 µg/mL (≈ 1.68 µM)
MIC (Neisseria gonorrhoeae [2]): 100 ug/disk
GI50 (DU-145): 0.43 µg/mL (≈ 1.15 µM)
GI50 (BXPC-3): 0.26 µg/mL (≈ 0.694 µM)

COc1ccc(/C=C\c2cc(OC)c(OC)c(OC)c2)cc1Br
GI50 (SK-N-SH): 0.002 µg/mL (≈ 0.00527 µM)
IC50 (Tubulin beta-1 chain): 1.1 µM
GI50 (SW-1736): 0.034 µg/mL (≈ 0.0897 µM)
GI50 (NCI-H460): 0.033 µg/mL (≈ 0.087 µM)
EC50 (P388): 0.16 µg/mL (≈ 0.422 µM)
GI50 (FaDu): 0.0058 µg/mL (≈ 0.0153 µM)
GI50 (DU-145): 0.027 µg/mL (≈ 0.0712 µM)
GI50 (BXPC-3): 0.007 µg/mL (≈ 0.0185 µM)

COc1ccc(/C=C/c2cc(OC)c(OC)c(OC)c2)cc1OCCCO
GI50 (SK-N-SH): 8.1 µg/mL (≈ 21.6 µM)
GI50 (SW-1736): 11.6 µg/mL (≈ 31 µM)
GI50 (NCI-H460): > 10 µg/mL
EC50 (P388): 6.8 µg/mL (≈ 18.2 µM)
GI50 (FaDu): 2.3 µg/mL (≈ 6.14 µM)
GI50 (DU-145): 4.5 µg/mL (≈ 12 µM)
GI50 (BXPC-3): > 10 µg/mL

COc1ccc(/C=C/c2cc(OC)c(OC)c(OC)c2)cc1[N+](=O)[O-]
GI50 (SK-N-SH): 7.3 µg/mL (≈ 21.1 µM)
GI50 (SW-1736): 2.8 µg/mL (≈ 8.11 µM)
EC50 (P388): > 10 µg/mL
GI50 (FaDu): 3.8 µg/mL (≈ 11 µM)
GI50 (DU-145): > 10 µg/mL
GI50 (BXPC-3): > 10 µg/mL

COc1ccc(/C=C\c2cc(OC)c(OC)c(OC)c2)cc1OC(=O)N(CCCl)CCCl
GI50 (SK-N-SH): 0.14 µg/mL (≈ 0.289 µM)
IC50 (Tubulin beta-1 chain): > 40 µM
GI50 (SW-1736): 0.72 µg/mL (≈ 1.49 µM)
GI50 (NCI-H460): 0.37 µg/mL (≈ 0.764 µM)
EC50 (P388): 0.074 µg/mL (≈ 0.153 µM)
GI50 (FaDu): 0.15 µg/mL (≈ 0.31 µM)
GI50 (DU-145): 0.31 µg/mL (≈ 0.64 µM)
GI50 (BXPC-3): 2.8 µg/mL (≈ 5.78 µM)

COc1ccc(/C=C/c2cc(OC)c(O)c(OC)c2)cc1O
MIC (Neisseria gonorrhoeae [3]): 25 ug/disk
GI50 (SK-N-SH): 5.5 µg/mL (≈ 18.2 µM)
IC50 (Tubulin beta-1 chain): 14 µM
GI50 (SW-1736): > 10 µg/mL
GI50 (NCI-H460): 4.9 µg/mL (≈ 16.2 µM)
EC50 (P388): 4.49 µg/mL (≈ 14.9 µM)
MIC (Cryptococcus neoformans): 12.5 ug/disk
MIC (Candida albicans [4]): 100 ug/disk
GI50 (FaDu): 3.2 µg/mL (≈ 10.6 µM)
GI50 (DU-145): 6.3 µg/mL (≈ 20.8 µM)
GI50 (BXPC-3): 5 µg/mL (≈ 16.5 µM)

COc1ccc(/C=C\c2cc(OC)c(OC)c(OC)c2)cc1OCCOS(C)(=O)=O
GI50 (SK-N-SH): 3 µg/mL (≈ 6.84 µM)
IC50 (Tubulin beta-1 chain): > 40 µM
GI50 (SW-1736): 1 µg/mL (≈ 2.28 µM)
GI50 (NCI-H460): 0.42 µg/mL (≈ 0.958 µM)
EC50 (P388): 2.87 µg/mL (≈ 6.55 µM)
GI50 (FaDu): 0.41 µg/mL (≈ 0.935 µM)
GI50 (DU-145): 0.59 µg/mL (≈ 1.35 µM)
GI50 (BXPC-3): 2.7 µg/mL (≈ 6.16 µM)
